The structures appear in SMILES notation. Active and inactive are the calls of the source. The calls are words filed in the database; no cut-off is given here. Some results are limits rather than exact numbers.

Data set [1] concerns the target NAD-dependent protein deacetylase sirtuin-1 (Homo sapiens, UniProt Q96EB6). As to the kind of experiment: Inhibition of SIRT1 (unknown origin) by FDL assay. The essentials:
(§1)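 Selectivity testing by FDL assay at concentrations up to 200 µM. SIRT1-2 assays run by an outside contract provider. Values reported as IC50.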

Data set [2] concerns the target T1, NAD-dependent protein deacylase sirtuin-6 (Homo sapiens, UniProt Q8N6T7). The data set can be described thus: […] in human BxPC3 cells assessed as reduction in H3K9ac levels incubated for 72 hrs by Western blot analysis. Type of data set: cell-based. As to conditions: BXPC-3. The essentials:
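Cells incubated 72 h with various compound concentrations; whole-cell RIPA lysates with protease inhibitors, BCA-normalised, separated on 12% SDS-PAGE, transferred to PVDF, blocked in 5% milk or BSA. Probed 10 h at 4 °C with antibodies to SIRT6, acetyl-H3K9/K18/K56, total H3, Lin28b, Myc, IGF2BP3, β-actin; HRP secondary, chemiluminescent detection.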
(A western blot detects proteins with antibodies after separation by electrophoresis.)

The species entered for another data set is Homo sapiens. The data set can be described thus: Antiproliferative activity against human OCUT-2C cells assessed as reduction in cell viability incubated for 72 hrs by MTT assay. In kind it is functional, cell-based. (In general: Tetrazolium dyes change colour on reduction, which living cells bring about.)
The subject of another data set is ASPC1. As to the kind of experiment: Antiproliferative activity against human AsPC1 cells assessed as reduction in cell viability incubated for 72 hrs by MTT assay. Type of data set: functional, cell-based. The essentials:
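PDAC cells grown in DMEM or RPMI1640 with 10% FBS and penicillin/streptomycin at 37 °C, 5% CO2. Plated in triplicate, then treated with a concentration series for 72 h. Viability read by MTT. IC50 calculated from dose-response curves.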

A further data set relates to BXPC-3. The data set can be described thus: Induction of apoptosis in human BxPC3 cells incubated for 48 hrs by propidium iodide and Annexin V-FITC staining based flow cytometry. Type of data set: functional, cell-based. The essentials:
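PANC-1 and BXPC-3 cells seeded in 6-well plates and treated with a concentration series for 48 h. Stained with Annexin V-FITC and propidium iodide for 10 min in the dark. Annexin V+ populations measured by flow cytometry.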

Data set [3] concerns PANC-1. As to the kind of experiment: Inhibition of colony formation in human PANC1 cells incubated for 9 to 18 days by crystal violet staining based assay. Type of data set: functional, cell-based. The essentials:
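Cells are seeded per well at the line-specific density: BXPC-3 750, PANC-1 500, AsPC-1 2200, MIAPaCa-2 500. Compound at several concentrations is added after 24 h. Incubation runs 9–18 days (BXPC-3 18 days, PANC-1 14 days). Cells are then fixed with 4% paraformaldehyde and stained with crystal violet, and colonies of more than 50 cells are counted.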

Data set [4] concerns the target T1, NAD-dependent protein deacylase sirtuin-6. As to the kind of experiment: Binding affinity to N-terminal his-tagged human SIRT6 expressed in Escherichia coli M15 [pREP4] by ITC assay. The essentials:
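ITC at 25 °C in 20 mM HEPES pH 7.5, 100 mM NaCl, 2 mM DTT. SIRT6 (400 µM) injected into a cell holding activator (80 µM). Kd derived from the binding isotherm.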
In general terms: Isothermal titration calorimetry measures the heat released or taken up as one component is titrated into another.

Another data set addresses Histone deacetylase 3 (Homo sapiens, UniProt O15379). The data set can be described thus: Inhibition of HDAC3 (unknown origin) by FDL assay. The essentials: as §1
A short description of data set [5]: Toxicity in BALB/c nude mouse xenografted with human PANC1 cells assessed as induction of toxicity symptoms at 100 to 150 mg/kg/day, po for 30 days. As to conditions: in vivo, 720 h. Type of data set: organism-based, PANC-1. The essentials: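 Female BALB/c nude mice, 6–8 weeks old, received 5×10⁶–1×10⁷ PANC-1 cells subcutaneously in the right flank. Once tumors reached 130–150 mm³, mice were randomized (n = 6) to vehicle or 100 or 150 mg/kg/d given orally for 30 days. Body weight and toxicity were monitored against the vehicle group.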

The test system of data set [6] is PANC-1. The data set can be described thus: Antitumor activity against human PANC1 cells xenografted in BALB/c nude mouse assessed as inhibition of tumor cell proliferation by measuring reduction in Ki67+ cells at 150 mg/kg/day, po for 30 days by IHC analysis. Type of data set: functional, organism-based. The essentials:
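PANC-1 subcutaneous xenografts in female BALB/c nude mice dosed orally for 30 days. Tumor tissue taken and stained by immunohistochemistry for Ki-67-positive cells, compared with vehicle.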

Data set [7] has as its target T1, NAD-dependent protein deacylase sirtuin-6. The data set can be described thus: Activation of N-terminal his-tagged human SIRT6 expressed in Escherichia coli M15 [pREP4] assessed as increase in peptide demyristoylation incubated for 120 mins using Ac-EALPKK(Myr)-AMC substrate by FDL assay relative to control. The essentials: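 Demyristoylation: 1 µM recombinant SIRT6 preincubated with compound for 20 min at 37 °C in 50 mM Tris-HCl pH 8.0, BSA 1 mg/mL, 1 mM DTT, with 10 µM Ac-EALPKK(Myr)-AMC. Fluorescence read. Mean ± s.d., triplicate wells, three independent experiments.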

The target in data set [8] is NAD-dependent protein deacetylase sirtuin-3, mitochondrial (Homo sapiens, UniProt Q9NTG7). The data set can be described thus: Inhibition of SIRT3 (unknown origin) by FDL assay. The essentials:
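SIRT3 and SIRT5 tested by an outsourced FDL fluorogenic deacetylase assay, each from a different contract provider. The IC50 was determined for each enzyme, with concentrations going up to 200 μM.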

In data set [9] the test system is PANC-1. The data set can be described thus: Antiproliferative activity against human PANC1 cells at 3.3 to 10 uM incubated for 24 hrs by EdU incorporation assay. Type of data set: functional, cell-based. The essentials:
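Cells seeded per well at 8000 (BXPC-3) or 4600 (PANC-1), then treated with a concentration series for 24 h. EdU incorporation detected with an EdU-Apollo kit, with Hoechst counterstain. EdU-positive cells counted by high-content imaging across 10 fields.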

The target of a further data set is Histone deacetylase 2 (Homo sapiens, UniProt Q92769). The data set can be described thus: Inhibition of HDAC2 (unknown origin) by FDL assay. The essentials: as §1
Chain of Histone deacetylase 2 (Q92769 whole entry): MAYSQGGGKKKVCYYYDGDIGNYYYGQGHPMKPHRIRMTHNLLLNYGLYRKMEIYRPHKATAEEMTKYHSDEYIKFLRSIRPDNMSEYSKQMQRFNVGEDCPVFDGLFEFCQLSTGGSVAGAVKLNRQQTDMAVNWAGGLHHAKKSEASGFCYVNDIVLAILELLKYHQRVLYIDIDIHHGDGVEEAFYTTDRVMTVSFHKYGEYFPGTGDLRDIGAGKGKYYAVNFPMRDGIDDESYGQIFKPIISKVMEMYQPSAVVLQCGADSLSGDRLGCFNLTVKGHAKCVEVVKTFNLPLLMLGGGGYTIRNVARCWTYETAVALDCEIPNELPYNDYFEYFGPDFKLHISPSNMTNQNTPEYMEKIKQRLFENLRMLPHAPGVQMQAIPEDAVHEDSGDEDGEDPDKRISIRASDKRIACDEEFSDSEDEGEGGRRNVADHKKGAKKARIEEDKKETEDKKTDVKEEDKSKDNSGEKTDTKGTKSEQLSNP
Data set [10] can be described thus: AUC (0 to t) in Sprague-Dawley rat at 10 mg/kg, po after 0.083 to 24 hrs by LC-MS/MS analysis. As to conditions: in vivo. In kind it is ADME, organism-based. The essentials: (§2)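 Male Sprague-Dawley rats, 6-8 weeks old. Dosing solution of 10 (PO) or 2 (IV) mg/mL in 5% DMSO, 10% Solutol and 85% saline, pH 7. Blood taken by cardiac puncture at 0.083–24 h (PO) or 0.25–24 h (IV). Plasma levels measured by LC-MS/MS. Values are mean ± SD, n = 3.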

Data set [11] can be described thus: Cmax in Sprague-Dawley rat at 10 mg/kg, po after 0.083 to 24 hrs by LC-MS/MS analysis. In kind it is ADME, organism-based. The arrangement: dose 10 mg/kg, route oral. As to conditions: in vivo. The essentials:
as §2

In a further data set the target is Histone deacetylase 8 (Homo sapiens, UniProt Q9BY41). As to the kind of experiment: Inhibition of HDAC8 (unknown origin) by FDL assay. The essentials: as §1
Chain of Histone deacetylase 8 (Q9BY41 whole entry): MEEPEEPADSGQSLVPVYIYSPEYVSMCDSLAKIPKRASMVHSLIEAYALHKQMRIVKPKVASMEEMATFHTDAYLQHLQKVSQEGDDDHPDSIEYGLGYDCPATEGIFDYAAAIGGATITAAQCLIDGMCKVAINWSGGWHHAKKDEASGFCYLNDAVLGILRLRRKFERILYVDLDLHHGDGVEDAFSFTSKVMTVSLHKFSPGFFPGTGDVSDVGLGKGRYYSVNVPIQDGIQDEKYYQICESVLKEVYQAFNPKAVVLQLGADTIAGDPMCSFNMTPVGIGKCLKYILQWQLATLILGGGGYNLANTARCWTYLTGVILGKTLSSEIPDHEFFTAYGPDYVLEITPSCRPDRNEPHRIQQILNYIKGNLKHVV

T1 sequence (Q8N6T7 whole entry): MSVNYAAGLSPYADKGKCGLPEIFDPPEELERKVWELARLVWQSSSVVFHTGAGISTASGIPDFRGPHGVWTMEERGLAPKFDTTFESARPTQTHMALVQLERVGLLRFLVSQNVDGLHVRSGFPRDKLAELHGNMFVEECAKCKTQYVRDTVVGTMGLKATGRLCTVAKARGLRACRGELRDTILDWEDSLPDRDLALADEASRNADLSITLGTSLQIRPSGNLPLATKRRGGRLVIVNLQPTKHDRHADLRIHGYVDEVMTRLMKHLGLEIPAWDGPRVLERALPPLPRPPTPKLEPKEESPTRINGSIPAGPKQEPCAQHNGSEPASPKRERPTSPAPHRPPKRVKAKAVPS
Chain of NAD-dependent protein deacetylase sirtuin-1 (Q96EB6 whole entry): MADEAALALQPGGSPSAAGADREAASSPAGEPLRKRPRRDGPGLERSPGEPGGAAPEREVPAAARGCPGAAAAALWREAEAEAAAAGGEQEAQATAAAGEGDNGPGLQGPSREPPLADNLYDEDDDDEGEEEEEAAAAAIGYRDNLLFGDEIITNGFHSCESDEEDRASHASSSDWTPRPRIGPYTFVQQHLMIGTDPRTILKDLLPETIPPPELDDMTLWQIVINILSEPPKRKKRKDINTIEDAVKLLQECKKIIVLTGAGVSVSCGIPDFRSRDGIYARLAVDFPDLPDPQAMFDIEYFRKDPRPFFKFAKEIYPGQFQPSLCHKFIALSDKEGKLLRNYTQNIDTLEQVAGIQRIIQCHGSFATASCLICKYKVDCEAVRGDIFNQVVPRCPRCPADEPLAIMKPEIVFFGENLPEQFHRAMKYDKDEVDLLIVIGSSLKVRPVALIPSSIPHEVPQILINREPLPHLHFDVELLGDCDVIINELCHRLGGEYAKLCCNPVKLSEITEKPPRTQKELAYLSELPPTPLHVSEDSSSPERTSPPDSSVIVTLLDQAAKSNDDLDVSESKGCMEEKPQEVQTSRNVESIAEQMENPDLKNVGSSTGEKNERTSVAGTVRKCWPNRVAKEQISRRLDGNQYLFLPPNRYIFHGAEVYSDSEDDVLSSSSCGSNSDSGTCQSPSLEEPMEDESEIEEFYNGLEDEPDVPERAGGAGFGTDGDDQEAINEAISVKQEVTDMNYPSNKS
Chain of NAD-dependent protein deacetylase sirtuin-3, mitochondrial (Q9NTG7 whole entry): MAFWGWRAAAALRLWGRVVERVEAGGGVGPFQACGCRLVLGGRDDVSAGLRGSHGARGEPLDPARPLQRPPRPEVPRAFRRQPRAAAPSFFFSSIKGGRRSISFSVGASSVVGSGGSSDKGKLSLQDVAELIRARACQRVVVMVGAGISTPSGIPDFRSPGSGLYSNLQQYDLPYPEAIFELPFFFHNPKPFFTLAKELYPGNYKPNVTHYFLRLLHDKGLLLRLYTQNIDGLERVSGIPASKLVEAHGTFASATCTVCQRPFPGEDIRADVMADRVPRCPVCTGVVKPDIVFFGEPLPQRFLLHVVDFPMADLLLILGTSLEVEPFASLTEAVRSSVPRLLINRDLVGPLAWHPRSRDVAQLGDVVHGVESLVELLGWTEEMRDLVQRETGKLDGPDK
Chain of Histone deacetylase 3 (O15379 whole entry): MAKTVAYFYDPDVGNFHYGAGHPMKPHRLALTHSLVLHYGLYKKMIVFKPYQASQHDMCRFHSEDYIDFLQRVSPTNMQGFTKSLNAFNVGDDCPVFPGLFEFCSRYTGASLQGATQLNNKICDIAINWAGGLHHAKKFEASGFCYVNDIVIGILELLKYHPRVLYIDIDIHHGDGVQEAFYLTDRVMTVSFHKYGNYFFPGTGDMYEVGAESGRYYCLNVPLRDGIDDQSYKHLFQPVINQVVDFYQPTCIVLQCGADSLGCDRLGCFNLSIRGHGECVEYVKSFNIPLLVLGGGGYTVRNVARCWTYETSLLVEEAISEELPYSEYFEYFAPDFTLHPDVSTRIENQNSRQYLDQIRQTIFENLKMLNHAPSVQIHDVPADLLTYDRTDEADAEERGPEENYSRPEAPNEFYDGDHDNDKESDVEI

As a reminder, the IC50 is the concentration that gives 50% inhibition. Usually Kd stands for the constant that tells how readily two partners part at equilibrium. The low end stands for tighter binding, the high end for weaker binding. What is called EC50 is the concentration needed to bring the measured effect to its halfway point. By Cmax is commonly meant the highest concentration seen after dosing. For the compound `O=C(NC(c1ccccc1)c1ccccc1)c1cc(-c2cc3ccccc3o2)nc2ccccc12`, the concentration for half-maximal inhibition (IC50) is 171 µM in data set [1]; 9.66 µM in the data set with ASPC1 (ASPC1, 72 h); greater than 200 µM against Histone deacetylase 3; greater than 200 µM in data set [8]; greater than 200 µM on Histone deacetylase 2; greater than 200 µM against Histone deacetylase 8. Moreover, the inhibition result (in data set [2]; in the data set on PANC-1 [3]) was “Dose-dependent effect” in each case. Besides, the outcome in the data set listed under Homo sapiens, with PANC-1 [6] and in the data set with PANC-1 [9] was Active. The Activity result with ASPC1 was “Dose-dependent effect”; in the data set on BXPC-3 it was “Dose-dependent effect”; in [5], “Non-Toxic”. In data set [4], this compound yielded a Kd of 8.85 µM. Besides, the EC1.5 in [7] was in the range of 0.58 to 0.72 µM. Moreover, the concentration for a half-maximal effect (EC50) in data set [7] came to 8.91 µM. The AUCt in [10] came out at 704.67 ng·mL·h. Besides, in data set [11], the Cmax amounted to 98.5 ng/mL.

(Values after ChEMBL document CHEMBL4622973, “Discovery of Potent Small-Molecule SIRT6 Activators: Structure-Activity Relationship and Anti-Pancreatic Ductal Adenocarcinoma Activity” (J Med Chem, 2020).)
